In ChEMBL document CHEMBL4004828, “Synthesis and biological evaluation of fluorinated N-benzoyl and N-phenylacetoyl derivatives of 3-(4-aminophenyl)-coumarin-7-O-sulfamate as steroid sulfatase inhibitors” (Eur J Med Chem, 2017):

Assays:
Steryl-sulfatase = target: T1, Steryl-sulfatase (Homo sapiens, UniProt P08842); test: Inhibition of human placenta steroid sulfatase using p-nitrophenyl sulfate as substrate after 15 mins
T1 sequence (P08842 whole entry): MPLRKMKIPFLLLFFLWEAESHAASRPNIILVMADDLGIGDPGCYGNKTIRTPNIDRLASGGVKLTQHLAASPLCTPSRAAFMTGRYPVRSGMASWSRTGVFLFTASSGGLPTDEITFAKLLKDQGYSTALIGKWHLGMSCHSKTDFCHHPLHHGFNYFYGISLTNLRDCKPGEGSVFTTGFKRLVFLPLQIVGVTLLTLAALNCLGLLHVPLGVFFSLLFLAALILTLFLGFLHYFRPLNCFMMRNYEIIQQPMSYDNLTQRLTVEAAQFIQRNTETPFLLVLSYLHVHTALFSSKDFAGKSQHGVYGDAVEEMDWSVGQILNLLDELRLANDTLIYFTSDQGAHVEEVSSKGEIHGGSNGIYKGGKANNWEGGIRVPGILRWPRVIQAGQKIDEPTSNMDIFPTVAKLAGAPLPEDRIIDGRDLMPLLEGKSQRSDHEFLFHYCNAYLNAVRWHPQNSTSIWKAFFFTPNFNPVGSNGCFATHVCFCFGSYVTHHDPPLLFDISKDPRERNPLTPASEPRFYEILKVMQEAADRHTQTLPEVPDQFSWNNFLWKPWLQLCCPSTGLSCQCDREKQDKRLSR
Outline: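 STS extracted from human placenta, purified to homogeneity by multi-step chromatography; 5 U enzyme in 20 mM Tris–HCl pH 7.4 with 3 mM p-nitrophenyl sulfate and inhibitor 0.01–100 µM, 37 °C for 15 min. Stopped with 1 M NaOH; released p-nitrophenol read at 405 nm. Triplicate measurements; IC50 calculated.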

MCF7 = test: Cytotoxicity against human MCF7 cells assessed as growth inhibition after 120 hrs by MTT assay; format: functional; details: MCF7, 120 h
Outline: (§1)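 Cells grown in phenol red-free high-glucose DMEM with 10% FBS, penicillin (62.6 µg/mL) and streptomycin (40 µg/mL) at 37 °C, 10% CO2, screened for Mycoplasma. Exponentially growing cells exposed to test agents for 120 h; viability read by MTT assay; GI50 derived.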

T47D = test: Cytotoxicity against human T47D cells assessed as growth inhibition after 120 hrs by MTT assay; format: functional; outline: as §1
SK-BR-3 = test: Cytotoxicity against human SKBR3 cells assessed as growth inhibition after 120 hrs by MTT assay; format: functional; details: SK-BR-3, 120 h; outline: as §1
MDA-MB-231 = test: Cytotoxicity against human MDA-MB-231 cells assessed as growth inhibition after 120 hrs by MTT assay; format: functional; details: MDA-MB-231, 120 h; outline: as §1

What does the source list for `NS(=O)(=O)Oc1ccc2cc(-c3ccc(NC(=O)c4ccc(F)cc4)cc3)c(=O)oc2c1`?
IC50 (Steryl-sulfatase): 210 nM; GI50 (MCF7): > 100 µM; GI50 (T47D): > 100 µM; GI50 (SK-BR-3): > 100 µM; GI50 (MDA-MB-231): > 100 µM

For `NS(=O)(=O)Oc1ccc2cc(-c3ccc(F)c(F)c3)c(=O)oc2c1`, which IC50 (Steryl-sulfatase) is on record?
The IC50 was 280 nM.

And the GI50 (MCF7)?
The GI50 was 30 µM.

And the GI50 (T47D)?
Its GI50 is 43 µM.

And the GI50 (SK-BR-3)?
The GI50 was over 100 µM.

And the GI50 (MDA-MB-231)?
Its GI50 is 61.5 µM.

How did the IC50 (Steryl-sulfatase) turn out when `NS(=O)(=O)Oc1ccc2cc(-c3ccc(NC(=O)Cc4ccc(F)c(C(F)(F)F)c4)cc3)c(=O)oc2c1` was run?
Its IC50 is 380 nM.

How did the IC50 (Steryl-sulfatase) turn out when `NS(=O)(=O)Oc1ccc2cc(-c3ccc(NC(=O)Cc4c(F)c(F)c(F)c(F)c4F)cc3)c(=O)oc2c1` was run?
The IC50 was 340 nM.

Which results are given for `NS(=O)(=O)Oc1ccc2ccc(=O)oc2c1`?
IC50 (Steryl-sulfatase): 1380 nM; GI50 (MCF7): > 100 µM; GI50 (T47D): > 100 µM; GI50 (SK-BR-3): > 100 µM; GI50 (MDA-MB-231): > 100 µM

`NS(=O)(=O)Oc1ccc2cc(-c3ccc(NC(=O)Cc4ccc(F)c(F)c4)cc3)c(=O)oc2c1` was tested. Which IC50 (Steryl-sulfatase) did it give?
Its IC50 is 360 nM.

Which IC50 (Steryl-sulfatase) does the source give for `NS(=O)(=O)Oc1ccc2cc(-c3cc(F)c(F)c(F)c3)c(=O)oc2c1` here?
The IC50 was 290 nM.

And the GI50 (MCF7)?
Its GI50 is 32.6 µM.

What about the GI50 (T47D) of the same compound?
The GI50 was 30.7 µM.

What about the GI50 (SK-BR-3) of the same compound?
The GI50 was 61.3 µM.

And the GI50 (MDA-MB-231)?
The GI50 was 56.3 µM.

For `NS(=O)(=O)Oc1ccc2cc(-c3ccc(NC(=O)Cc4ccccc4)cc3)c(=O)oc2c1`, which IC50 (Steryl-sulfatase) is on record?
Its IC50 is 260 nM.

What does the source list for `CC/C(=C(\c1ccccc1)c1ccc(OCCN(C)C)cc1)c1ccccc1` [TAMOXIFEN]?
GI50 (MCF7): 6.8 µM; GI50 (T47D): 10.6 µM; GI50 (SK-BR-3): 12.5 µM; GI50 (MDA-MB-231): 15.1 µM

For `NS(=O)(=O)Oc1ccc2cc(-c3ccc(NC(=O)c4ccc(F)c(F)c4)cc3)c(=O)oc2c1`, which IC50 (Steryl-sulfatase) is on record?
Its IC50 is 180 nM.

What about the GI50 (MCF7) of the same compound?
Its GI50 is over 100 µM.

What about the GI50 (T47D) of the same compound?
Its GI50 is over 100 µM.

What about the GI50 (SK-BR-3) of the same compound?
The GI50 was over 100 µM.

What about the GI50 (MDA-MB-231) of the same compound?
Its GI50 is over 100 µM.

How did the IC50 (Steryl-sulfatase) turn out when `NS(=O)(=O)Oc1ccc2cc(-c3ccc(NC(=O)c4ccccc4)cc3)c(=O)oc2c1` was run?
Its IC50 is 490 nM.

With `NS(=O)(=O)Oc1ccc2cc(-c3ccc(NC(=O)Cc4cc(F)c(F)c(F)c4)cc3)c(=O)oc2c1` as the compound, how does the IC50 (Steryl-sulfatase) read?
Its IC50 is 300 nM.

What about the GI50 (MCF7) of the same compound?
Its GI50 is 31.3 µM.

What about the GI50 (T47D) of the same compound?
The GI50 was 13.7 µM.

What about the GI50 (SK-BR-3) of the same compound?
Its GI50 is 36.1 µM.

What about the GI50 (MDA-MB-231) of the same compound?
The GI50 was 11.7 µM.

Which IC50 (Steryl-sulfatase) does the source give for `NS(=O)(=O)Oc1ccc2cc(-c3ccc([N+](=O)[O-])cc3)c(=O)oc2c1` here?
Its IC50 is 290 nM.

Which IC50 (Steryl-sulfatase) does the source give for `NS(=O)(=O)Oc1ccc2cc(-c3ccc(NC(=O)c4c(F)c(F)c(F)c(F)c4F)cc3)c(=O)oc2c1` here?
Its IC50 is 230 nM.

`NS(=O)(=O)Oc1ccc2cc(-c3ccc(NC(=O)Cc4ccc(OC(F)(F)F)cc4)cc3)c(=O)oc2c1` was tested. Which IC50 (Steryl-sulfatase) did it give?
Its IC50 is 440 nM.
